The whole screen tested about 330,000 compounds, of which about 1,100 (0.33%) were called active.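 How the source made its calls: active means at 10 µM dose, activation of 40% or more, normalized to positive control; inactive means the rest.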 Only a selection was taken, and actives are over-represented in it overall.
Experiment: PERK-eIF2a-CHOP pathway stimulators – cell-based, CHO-CHOP luciferase reporter, luminescence, uHTS, primary screen (AID 449763);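 further: 100% = tunicamycin at 10 µg/mL and 0% = DMSO alone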
Details: UPR activation, at 10 µM, stronger effect = higher value, percent of tunicamycin response over DMSO baseline
How it was run: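 measured by = luciferase luminescence | assay system = CHO-CHOP cells, stable luciferase reporter of PERK-eIF2a-CHOP signalling | amount = 500 reporter cells seeded per well | timing = 6 h compound exposure at 37 °C after overnight seeding | controls = positive tunicamycin 10 µg/mL, negative DMSO alone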

Structure (SMILES) | activation
O=C1NC(=O)N(CCc2ccc(F)cc2)C(=O)/C1=C/C=C/c1ccccc1 | 75.4% (active)
O=C1NC(=O)N(Cc2ccco2)C(=O)/C1=C\c1ccc(-c2ccc(F)cc2)o1 | 0.772% (inactive)
COc1cccc(-c2nc3ccc(N4CCN(C)CC4)cc3[nH]2)c1 | -6.37% (inactive)
Cc1cc(N2C(=O)C3CCCN3C2c2ccc(Cl)c(Cl)c2)no1 (stereo not given) | -0.781% (inactive)
O=C(O)COc1ccccc1/C=C1\C(=O)NC(=O)N(CCC2=CCCCC2)C1=O | -0.189% (inactive)

Reference: PubChem BioAssay AID449763 (Sanford-Burnham Center for Chemical Genomics, 2010)
